Measured values from ChEMBL document CHEMBL5058577, “EUbOPEN Chemogenomics Library 2 (Multiplex)” (2022).

Test system: U2OS
Assay: Multiplex assay against U2OS
Format: toxicity, cell-based
Conditions: human
In short: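 Compound was added to live cells that had been stained at seeding with Hoechst33342, BioTracker Green Microtubule Cytoskeleton Dye, MitoTracker Red and Annexin V Alexa Fluor 680, and imaging followed on a CQ1 microscope at 37°C and 5% CO2. CellPathfinder machine-learning gating divided cells into Hoechst high-intensity objects or normal cells, normal cells into healthy, pyknosed or fragmented nuclei, and pyknosed cells into mitotic or apoptotic. Tubulin, mitochondrial-mass and membrane-permeability phenotypes are per cents of healthy-nucleus cells.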

[1] = 12 h, 1 µM, compound concentration 1 uM, replicate 1
[2] = 12 h, 1 µM, compound concentration 1 uM, replicate 2
[3] = 12 h, 10 µM, compound concentration 10 uM, replicate 1
[4] = 12 h, 10 µM, compound concentration 10 uM, replicate 2
[5] = 24 h, 1 µM, compound concentration 1 uM, replicate 1
[6] = 24 h, 1 µM, compound concentration 1 uM, replicate 2
[7] = 24 h, 10 µM, compound concentration 10 uM, replicate 1
[8] = 24 h, 10 µM, compound concentration 10 uM, replicate 2
[9] = 48 h, 1 µM, compound concentration 1 uM, replicate 1
[10] = 48 h, 1 µM, compound concentration 1 uM, replicate 2
[11] = 48 h, 10 µM, compound concentration 10 uM, replicate 1
[12] = 48 h, 10 µM, compound concentration 10 uM, replicate 2

O=C(O)CCC/C=C\CC1C(O)CC(O)C1/C=C/C(O)COc1cccc(Cl)c1 (centres undefined) [CLOPROSTENOL]
Population Apoptotic (%) [1]: 77%
Population Fragmented Nuclei (%) [1]: 30%
Population Healthy Nuclei (%) [1]: 60%
Population Hoechst High Intensity Objects (%) [1]: 3%
Population Membrane Permeable-Phenotype (%) [1]: 2%
Population Mitochondria Different-Phenotype (%) [1]: 0%
Population Mitotic Cells (%) [1]: 22%
Population Normal (%) [1]: 96%
Population Pyknosed Nuclei (%) [1]: 9%
Population Tubulin-Different-Phenotype (%) [1]: 1%
Total Cell Count [1]: 201
Population Apoptotic (%) [2]: 75%
Population Fragmented Nuclei (%) [2]: 11%
Population Healthy Nuclei (%) [2]: 82%
Population Hoechst High Intensity Objects (%) [2]: 0%
Population Membrane Permeable-Phenotype (%) [2]: 6%
Population Mitochondria Different-Phenotype (%) [2]: 3%
Population Mitotic Cells (%) [2]: 25%
Population Normal (%) [2]: 100%
Population Pyknosed Nuclei (%) [2]: 6%
Population Tubulin-Different-Phenotype (%) [2]: 2%
Total Cell Count [2]: 129
Population Apoptotic (%) [3]: 92%
Population Fragmented Nuclei (%) [3]: 28%
Population Healthy Nuclei (%) [3]: 60%
Population Hoechst High Intensity Objects (%) [3]: 2%
Population Membrane Permeable-Phenotype (%) [3]: 8%
Population Mitochondria Different-Phenotype (%) [3]: 1%
Population Mitotic Cells (%) [3]: 7%
Population Normal (%) [3]: 97%
Population Pyknosed Nuclei (%) [3]: 10%
Population Tubulin-Different-Phenotype (%) [3]: 3%
Total Cell Count [3]: 272
Population Apoptotic (%) [4]: 45%
Population Fragmented Nuclei (%) [4]: 9%
Population Healthy Nuclei (%) [4]: 81%
Population Hoechst High Intensity Objects (%) [4]: 0%
Population Membrane Permeable-Phenotype (%) [4]: 9%
Population Mitochondria Different-Phenotype (%) [4]: 6%
Population Mitotic Cells (%) [4]: 54%
Population Normal (%) [4]: 100%
Population Pyknosed Nuclei (%) [4]: 8%
Total Cell Count [4]: 131
Population Apoptotic (%) [5]: 81%
Population Fragmented Nuclei (%) [5]: 24%
Population Healthy Nuclei (%) [5]: 63%
Population Hoechst High Intensity Objects (%) [5]: 1%
Population Membrane Permeable-Phenotype (%) [5]: 4%
Population Mitochondria Different-Phenotype (%) [5]: 2%
Population Mitotic Cells (%) [5]: 18%
Population Normal (%) [5]: 98%
Population Pyknosed Nuclei (%) [5]: 11%
Population Tubulin-Different-Phenotype (%) [5]: 2%
Total Cell Count [5]: 237
Population Apoptotic (%) [6]: 75%
Population Fragmented Nuclei (%) [6]: 15%
Population Healthy Nuclei (%) [6]: 77%
Population Hoechst High Intensity Objects (%) [6]: 0%
Population Membrane Permeable-Phenotype (%) [6]: 6%
Population Mitotic Cells (%) [6]: 25%
Population Normal (%) [6]: 100%
Population Pyknosed Nuclei (%) [6]: 7%
Population Tubulin-Different-Phenotype (%) [6]: 4%
Total Cell Count [6]: 157
Population Apoptotic (%) [7]: 90%
Population Fragmented Nuclei (%) [7]: 23%
Population Healthy Nuclei (%) [7]: 66%
Population Hoechst High Intensity Objects (%) [7]: 2%
Population Membrane Permeable-Phenotype (%) [7]: 7%
Population Mitochondria Different-Phenotype (%) [7]: 2%
Population Mitotic Cells (%) [7]: 10%
Population Normal (%) [7]: 97%
Population Pyknosed Nuclei (%) [7]: 10%
Population Tubulin-Different-Phenotype (%) [7]: 3%
Total Cell Count [7]: 306
Population Apoptotic (%) [8]: 70%
Population Fragmented Nuclei (%) [8]: 11%
Population Healthy Nuclei (%) [8]: 82%
Population Hoechst High Intensity Objects (%) [8]: 0%
Population Membrane Permeable-Phenotype (%) [8]: 11%
Population Mitochondria Different-Phenotype (%) [8]: 4%
Population Mitotic Cells (%) [8]: 30%
Population Normal (%) [8]: 100%
Population Pyknosed Nuclei (%) [8]: 5%
Population Tubulin-Different-Phenotype (%) [8]: 4%
Total Cell Count [8]: 177
Population Apoptotic (%) [9]: 89%
Population Fragmented Nuclei (%) [9]: 20%
Population Healthy Nuclei (%) [9]: 70%
Population Hoechst High Intensity Objects (%) [9]: 1%
Population Membrane Permeable-Phenotype (%) [9]: 2%
Population Mitochondria Different-Phenotype (%) [9]: 1%
Population Mitotic Cells (%) [9]: 10%
Population Normal (%) [9]: 98%
Population Pyknosed Nuclei (%) [9]: 8%
Population Tubulin-Different-Phenotype (%) [9]: 0%
Total Cell Count [9]: 344
Population Apoptotic (%) [10]: 81%
Population Fragmented Nuclei (%) [10]: 11%
Population Healthy Nuclei (%) [10]: 81%
Population Hoechst High Intensity Objects (%) [10]: 0%
Population Membrane Permeable-Phenotype (%) [10]: 6%
Population Mitochondria Different-Phenotype (%) [10]: 3%
Population Mitotic Cells (%) [10]: 18%
Population Normal (%) [10]: 99%
Population Pyknosed Nuclei (%) [10]: 7%
Population Tubulin-Different-Phenotype (%) [10]: 2%
Total Cell Count [10]: 229
Population Apoptotic (%) [11]: 91%
Population Fragmented Nuclei (%) [11]: 18%
Population Healthy Nuclei (%) [11]: 67%
Population Hoechst High Intensity Objects (%) [11]: 3%
Population Membrane Permeable-Phenotype (%) [11]: 6%
Population Mitochondria Different-Phenotype (%) [11]: 1%
Population Mitotic Cells (%) [11]: 8%
Population Normal (%) [11]: 96%
Population Pyknosed Nuclei (%) [11]: 14%
Population Tubulin-Different-Phenotype (%) [11]: 4%
Total Cell Count [11]: 396
Population Apoptotic (%) [12]: 84%
Population Fragmented Nuclei (%) [12]: 12%
Population Healthy Nuclei (%) [12]: 82%
Population Hoechst High Intensity Objects (%) [12]: 2%
Population Membrane Permeable-Phenotype (%) [12]: 10%
Population Mitochondria Different-Phenotype (%) [12]: 2%
Population Mitotic Cells (%) [12]: 15%
Population Normal (%) [12]: 97%
Population Pyknosed Nuclei (%) [12]: 5%
Total Cell Count [12]: 246
